Laboratory results taken from ChEMBL document CHEMBL5678805, “Intermittent administration of MEK inhibitor GDC-0973 plus PI3K inhibitor GDC-0941 triggers robust apoptosis and tumor growth inhibition” (Cancer Res, 2012).
Activity calls are given as the source filed them. The rule behind the calls is not given here.

Legend:
Calu-6 = assay: Antitumor activity against human Calu-6 cells harboring KRAS Q61K and TP53 R196 mutant xenografted in mouse assessed as tumor growth inhibition at 10 mg/kg, po; type: functional; settings: read-out: TGI
How it was run: (§1)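 Single-agent dose ranging in human tumor xenograft mice at 2.5, 5 or 10 mg/kg oral. Tumor volume was measured by caliper as (L×W×W)/2. %TGI = 100×[1 − AUC(treatment/d)/AUC(vehicle/d)] from the fitted growth curve per dose group, relative to vehicle.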

[1] = molecular target: Tyrosine-protein kinase ZAP-70 (Homo sapiens, UniProt P43403); assay: Inhibition of ZAP70 (unknown origin)
Tyrosine-protein kinase ZAP-70, sequence (P43403 whole entry): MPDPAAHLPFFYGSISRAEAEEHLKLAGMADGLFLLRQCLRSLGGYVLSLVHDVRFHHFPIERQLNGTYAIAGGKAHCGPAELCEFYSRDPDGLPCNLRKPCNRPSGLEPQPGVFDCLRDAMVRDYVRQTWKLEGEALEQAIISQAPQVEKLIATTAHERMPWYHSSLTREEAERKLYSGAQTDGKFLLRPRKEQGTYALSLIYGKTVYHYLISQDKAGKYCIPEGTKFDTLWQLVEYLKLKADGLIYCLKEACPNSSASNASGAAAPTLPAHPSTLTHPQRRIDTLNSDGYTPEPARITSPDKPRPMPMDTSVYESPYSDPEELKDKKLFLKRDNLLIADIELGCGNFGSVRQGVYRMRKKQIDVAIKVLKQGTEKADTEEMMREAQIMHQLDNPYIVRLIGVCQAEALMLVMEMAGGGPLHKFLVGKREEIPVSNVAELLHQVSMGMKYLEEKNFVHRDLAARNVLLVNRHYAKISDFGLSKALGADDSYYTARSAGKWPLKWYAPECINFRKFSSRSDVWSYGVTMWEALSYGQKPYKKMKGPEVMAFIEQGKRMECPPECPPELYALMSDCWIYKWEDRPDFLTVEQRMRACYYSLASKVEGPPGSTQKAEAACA

[2] = molecular target: Serine/threonine-protein kinase Nek3 (Homo sapiens, UniProt P51956); assay: Inhibition of NEK3 (unknown origin)
Serine/threonine-protein kinase Nek3, sequence (P51956 whole entry): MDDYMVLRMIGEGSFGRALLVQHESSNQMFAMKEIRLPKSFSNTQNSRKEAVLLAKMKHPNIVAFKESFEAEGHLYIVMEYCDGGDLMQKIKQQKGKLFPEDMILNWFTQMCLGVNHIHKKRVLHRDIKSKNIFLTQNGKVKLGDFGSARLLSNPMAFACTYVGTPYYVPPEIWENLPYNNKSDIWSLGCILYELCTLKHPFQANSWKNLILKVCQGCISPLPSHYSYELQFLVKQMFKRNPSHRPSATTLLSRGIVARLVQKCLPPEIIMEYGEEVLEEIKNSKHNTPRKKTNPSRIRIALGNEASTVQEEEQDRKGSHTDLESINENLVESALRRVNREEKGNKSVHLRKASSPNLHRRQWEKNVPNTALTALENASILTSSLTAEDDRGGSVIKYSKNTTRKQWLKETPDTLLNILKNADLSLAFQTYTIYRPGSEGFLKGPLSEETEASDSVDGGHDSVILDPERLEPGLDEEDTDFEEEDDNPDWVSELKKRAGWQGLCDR

FaDu = assay: Antitumor activity against human FaDu cells harboring SMAD4 del/TP53 R248L/CDKN2A mutant xenografted in mouse assessed as tumor growth inhibition at 5 mg/kg, po; type: functional; settings: read-out: TGI; how it was run: as §1
[3] = molecular target: Serine/threonine-protein kinase Chk1 (Homo sapiens, UniProt O14757); assay: Inhibition of CHK1 (unknown origin)
Serine/threonine-protein kinase Chk1, sequence (O14757 whole entry): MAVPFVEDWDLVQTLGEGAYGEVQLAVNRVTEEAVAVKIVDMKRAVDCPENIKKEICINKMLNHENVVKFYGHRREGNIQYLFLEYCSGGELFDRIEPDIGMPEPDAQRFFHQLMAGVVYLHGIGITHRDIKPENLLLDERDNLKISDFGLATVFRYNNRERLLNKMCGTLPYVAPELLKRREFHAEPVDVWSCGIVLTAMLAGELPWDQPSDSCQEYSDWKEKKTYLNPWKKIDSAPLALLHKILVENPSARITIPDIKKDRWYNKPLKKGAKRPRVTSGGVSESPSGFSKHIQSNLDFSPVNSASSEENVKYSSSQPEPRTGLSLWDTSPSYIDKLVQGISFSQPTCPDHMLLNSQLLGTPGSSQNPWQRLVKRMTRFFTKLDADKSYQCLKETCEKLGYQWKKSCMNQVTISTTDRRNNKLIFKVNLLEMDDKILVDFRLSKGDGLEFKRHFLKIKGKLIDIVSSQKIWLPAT

A2058 [4] = assay: Antitumor activity against human A2058 cells xenografted in mouse assessed as effect on S6 phosphorylation at 5 mg/kg, po administered daily for 4 days and measured after 8 hrs; type: functional, organism-based; settings: time 104.0 hrs
DLD-1 = assay: Antitumor activity against human DLD-1 cells xenografted in mouse assessed as tumor growth inhibition at 15 mg/kg, po administered once a day for 21 days in presence of 4-(2-(1H-indazol-4-yl)-6-((4-(methylsulfonyl)piperazin-1-yl)methyl)thieno[3,2-d]pyrimidin-4-yl)morpholine; type: functional; settings: DLD-1, 504 h, time 21 day, read-out: TGI
How it was run: (§2)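 Human tumor xenografts in mice. Drugs given orally, as single agents or combined with the PI3K inhibitor. Schedules were daily (QD) or every third day (Q3D) over 21 days. Tumor volume was measured by caliper as (L×W×W)/2. %TGI = 100×[1 − AUC(treatment/d)/AUC(vehicle/d)] from fitted growth curves, with group means. Tumor lysates were immunoblotted for pS6.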

[5] = Antitumor activity against human LS174T-HM7 cells xenografted in mouse assessed as tumor growth inhibition at 10 mg/kg, po; type: functional; settings: read-out: TGI; how it was run: as §1
NCI-H2122 = assay: Antitumor activity against human NCI-H2122 cells xenografted in mouse assessed as tumor growth inhibition at 20 mg/kg, po administered once a day for 21 days; type: functional; settings: NCI-H2122, 504 h, time 21 day, read-out: TGI
How it was run: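 Mice bearing NCI-H2122 xenografts were given MEK inhibitor, PI3K inhibitor, or both, orally once daily for 21 consecutive days at the doses labeled. Caliper tumor volumes were calculated as (L×W×W)/2. %TGI was derived from the AUC of the fitted growth curve per day relative to vehicle.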

[6] = molecular target: Serine/threonine-protein kinase PLK3 (Homo sapiens, UniProt Q9H4B4); assay: Inhibition of Plk3 (unknown origin)
Serine/threonine-protein kinase PLK3, sequence (Q9H4B4 whole entry): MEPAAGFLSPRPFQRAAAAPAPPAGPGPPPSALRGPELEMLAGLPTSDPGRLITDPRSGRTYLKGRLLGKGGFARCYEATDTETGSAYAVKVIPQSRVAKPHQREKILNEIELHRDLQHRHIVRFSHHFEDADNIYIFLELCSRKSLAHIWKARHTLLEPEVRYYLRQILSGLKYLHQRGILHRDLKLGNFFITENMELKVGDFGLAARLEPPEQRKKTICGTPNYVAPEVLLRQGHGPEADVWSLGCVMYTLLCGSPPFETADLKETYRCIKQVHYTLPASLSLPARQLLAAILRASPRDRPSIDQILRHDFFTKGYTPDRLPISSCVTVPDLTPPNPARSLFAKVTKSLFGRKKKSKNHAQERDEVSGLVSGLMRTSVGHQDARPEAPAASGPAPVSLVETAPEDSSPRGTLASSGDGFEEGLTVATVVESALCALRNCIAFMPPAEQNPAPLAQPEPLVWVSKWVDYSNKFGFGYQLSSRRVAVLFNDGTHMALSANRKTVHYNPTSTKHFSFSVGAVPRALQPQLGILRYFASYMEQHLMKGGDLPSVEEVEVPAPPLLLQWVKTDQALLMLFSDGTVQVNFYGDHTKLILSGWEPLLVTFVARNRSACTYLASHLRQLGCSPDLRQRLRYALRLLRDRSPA

[7] = molecular target: Tyrosine-protein kinase ABL1 (Homo sapiens, UniProt P00519); assay: Inhibition of Abl (unknown origin)
Tyrosine-protein kinase ABL1, sequence (P00519 whole entry): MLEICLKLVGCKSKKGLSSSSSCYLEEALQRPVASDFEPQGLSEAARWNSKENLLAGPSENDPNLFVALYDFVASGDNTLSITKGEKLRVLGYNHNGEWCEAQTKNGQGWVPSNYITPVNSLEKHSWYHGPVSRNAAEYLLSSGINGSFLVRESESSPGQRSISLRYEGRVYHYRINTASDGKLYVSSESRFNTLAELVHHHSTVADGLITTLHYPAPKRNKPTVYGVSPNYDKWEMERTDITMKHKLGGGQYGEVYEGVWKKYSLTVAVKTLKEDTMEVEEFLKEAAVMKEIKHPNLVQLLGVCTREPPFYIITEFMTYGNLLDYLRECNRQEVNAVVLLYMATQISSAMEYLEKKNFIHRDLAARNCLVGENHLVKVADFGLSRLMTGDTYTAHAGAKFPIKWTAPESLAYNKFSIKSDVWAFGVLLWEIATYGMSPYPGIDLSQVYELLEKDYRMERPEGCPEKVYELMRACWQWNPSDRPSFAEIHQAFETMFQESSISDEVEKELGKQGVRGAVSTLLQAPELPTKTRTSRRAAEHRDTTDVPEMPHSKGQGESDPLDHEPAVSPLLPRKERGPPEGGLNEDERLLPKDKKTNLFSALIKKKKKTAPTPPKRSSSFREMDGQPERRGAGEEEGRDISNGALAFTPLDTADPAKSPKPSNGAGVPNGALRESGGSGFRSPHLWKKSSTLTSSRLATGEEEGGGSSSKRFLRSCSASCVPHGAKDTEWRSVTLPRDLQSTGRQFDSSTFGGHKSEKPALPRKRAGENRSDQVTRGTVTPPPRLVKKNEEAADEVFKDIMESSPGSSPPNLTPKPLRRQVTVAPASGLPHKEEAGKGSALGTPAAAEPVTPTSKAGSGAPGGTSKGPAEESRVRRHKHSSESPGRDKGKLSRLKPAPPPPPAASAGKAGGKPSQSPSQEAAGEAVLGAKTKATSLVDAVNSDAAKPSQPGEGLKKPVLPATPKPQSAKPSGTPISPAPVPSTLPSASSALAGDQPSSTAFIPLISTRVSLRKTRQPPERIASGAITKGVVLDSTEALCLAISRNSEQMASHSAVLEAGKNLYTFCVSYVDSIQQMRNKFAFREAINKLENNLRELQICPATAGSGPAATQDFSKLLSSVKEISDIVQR

KP-4 = assay: Antitumor activity against human KP-4 cells harboring KRAS G12D mutant xenografted in mouse assessed as tumor growth inhibition at 5 mg/kg, po; type: functional; settings: read-out: TGI; how it was run: as §1
[8] = molecular target: Cyclin-dependent kinase 2/cyclin E1 (Homo sapiens, UniProt P24941); assay: Inhibition of CDK2/cyclinE (unknown origin); type: protein-complex assay
A2058 [9] = assay: Antitumor activity against human A2058 cells xenografted in mouse assessed as tumor growth inhibition at 20 mg/kg, po administered every third day for 21 days in presence of 4-(2-(1H-indazol-4-yl)-6-((4-(methylsulfonyl)piperazin-1-yl)methyl)thieno[3,2-d]pyrimidin-4-yl)morpholine; type: functional; settings: A2058, 504 h, time 21 day, read-out: TGI; how it was run: as §2
888-mel = assay: Inhibition of S6 phosphorylation in human 888-mel cells incubated for 24 hrs in presence of 4-(2-(1H-indazol-4-yl)-6-((4-(methylsulfonyl)piperazin-1-yl)methyl)thieno[3,2-d]pyrimidin-4-yl)morpholine by immunoblotting analysis; type: cell-based
[10] = Antiproliferative activity against human SK-MEL-23 cells assessed reduction in cell viability incubated for 4 days in presence of 4-(2-(1H-indazol-4-yl)-6-((4-(methylsulfonyl)piperazin-1-yl)methyl)thieno[3,2-d]pyrimidin-4-yl)morpholine by celltiter-glo assay; type: functional; settings: time 4 day
How it was run: (§3)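 4-day CellTiter-Glo viability read-out on melanoma lines, cells exposed to increasing concentrations of each inhibitor alone and in combination.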

MIA PaCa-2 = assay: Antitumor activity against human MIA PaCa-2 cells harboring KRAS G12C/NOTCH1 L2458V mutant xenografted in mouse assessed as tumor growth inhibition at 5 mg/kg, po; type: functional; settings: read-out: TGI
How it was run: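 Human tumor xenografts in mice were dosed orally at the indicated mg/kg. Tumor volume was measured with calipers as (L×W×W)/2. %TGI = 100 × [1 − (AUC treatment/d)/(AUC vehicle/d)], using the area under the fitted tumor-growth curve per day for each dose group relative to vehicle.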

[11] = molecular target: Mitogen-activated protein kinase kinase kinase 9 (Homo sapiens, UniProt P80192); assay: Inhibition of MLK1 (unknown origin)
Mitogen-activated protein kinase kinase kinase 9, sequence (P80192 whole entry): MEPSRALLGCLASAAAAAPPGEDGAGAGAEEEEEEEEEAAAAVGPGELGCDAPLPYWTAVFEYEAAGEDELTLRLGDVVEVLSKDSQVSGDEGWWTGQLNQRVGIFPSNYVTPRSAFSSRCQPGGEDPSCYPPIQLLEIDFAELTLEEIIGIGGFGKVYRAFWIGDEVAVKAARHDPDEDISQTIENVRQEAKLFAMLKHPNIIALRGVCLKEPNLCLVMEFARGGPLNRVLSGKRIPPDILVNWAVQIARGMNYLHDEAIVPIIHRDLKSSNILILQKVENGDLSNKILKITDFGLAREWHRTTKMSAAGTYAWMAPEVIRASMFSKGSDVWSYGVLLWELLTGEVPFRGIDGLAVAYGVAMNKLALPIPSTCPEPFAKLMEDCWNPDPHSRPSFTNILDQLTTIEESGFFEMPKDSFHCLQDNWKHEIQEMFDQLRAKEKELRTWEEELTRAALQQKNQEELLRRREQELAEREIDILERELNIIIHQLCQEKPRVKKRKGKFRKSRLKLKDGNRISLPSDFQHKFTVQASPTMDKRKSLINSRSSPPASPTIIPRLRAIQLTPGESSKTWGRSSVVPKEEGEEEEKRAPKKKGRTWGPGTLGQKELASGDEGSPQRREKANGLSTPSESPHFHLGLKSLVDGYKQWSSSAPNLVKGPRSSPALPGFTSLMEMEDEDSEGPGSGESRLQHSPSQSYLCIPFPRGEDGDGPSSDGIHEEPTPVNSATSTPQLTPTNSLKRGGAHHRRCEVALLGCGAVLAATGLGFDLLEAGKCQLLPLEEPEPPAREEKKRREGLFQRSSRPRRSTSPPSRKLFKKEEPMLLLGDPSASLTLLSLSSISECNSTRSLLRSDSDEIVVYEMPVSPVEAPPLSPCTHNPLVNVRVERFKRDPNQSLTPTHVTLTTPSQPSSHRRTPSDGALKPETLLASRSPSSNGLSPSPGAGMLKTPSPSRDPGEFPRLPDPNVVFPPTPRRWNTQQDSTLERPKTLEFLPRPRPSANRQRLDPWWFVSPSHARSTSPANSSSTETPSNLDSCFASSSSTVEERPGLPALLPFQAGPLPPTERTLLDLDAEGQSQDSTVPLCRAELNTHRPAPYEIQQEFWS

A2058 [12] = assay: Antitumor activity against human A2058 cells harboring BRAF V600E/PTEN deletion mutant xenografted in mouse assessed as suppression of S6 phosphorylation at 15 mg/kg, po administered every third day for 21 days and measured after 72 hrs post dose by Western blot analysis; type: functional, organism-based; settings: time 576.0 hrs
[13] = molecular target: Interleukin-1 receptor-associated kinase 1 (Homo sapiens, UniProt P51617); assay: Inhibition of IRAK1 (unknown origin)
EBC-1 = assay: Antitumor activity against human EBC-1 cells harboring MET amp and EGFR G719S/L858R mutant xenografted in mouse assessed as tumor growth inhibition at 10 mg/kg, po; type: functional; settings: read-out: TGI; how it was run: as §1
[14] = molecular target: Glycogen synthase kinase-3 beta (Homo sapiens, UniProt P49841); assay: Inhibition of GSK3beta (unknown origin)
Glycogen synthase kinase-3 beta, sequence (P49841 whole entry): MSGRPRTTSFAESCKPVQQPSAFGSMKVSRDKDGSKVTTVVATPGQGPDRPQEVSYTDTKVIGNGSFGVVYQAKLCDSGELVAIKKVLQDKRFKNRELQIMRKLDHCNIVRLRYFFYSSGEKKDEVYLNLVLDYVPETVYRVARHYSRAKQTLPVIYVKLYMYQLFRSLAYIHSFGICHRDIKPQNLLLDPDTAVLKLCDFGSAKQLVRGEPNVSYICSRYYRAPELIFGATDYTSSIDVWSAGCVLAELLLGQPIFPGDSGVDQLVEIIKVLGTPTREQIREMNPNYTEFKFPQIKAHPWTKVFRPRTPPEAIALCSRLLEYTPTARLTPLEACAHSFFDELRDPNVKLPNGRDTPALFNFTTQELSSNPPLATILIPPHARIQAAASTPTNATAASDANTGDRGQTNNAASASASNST

A2058 [15] = assay: Antiproliferative activity against human A2058 cells assessed reduction in cell viability incubated for 4 days in presence of 4-(2-(1H-indazol-4-yl)-6-((4-(methylsulfonyl)piperazin-1-yl)methyl)thieno[3,2-d]pyrimidin-4-yl)morpholine by celltiter-glo assay; type: functional; settings: time 4 day; how it was run: as §3
COLO-829 = assay: Antiproliferative activity against human COLO-829 cells assessed as reduction in cell viability incubated for 96 hrs in presence of 4-(2-(1H-indazol-4-yl)-6-((4-(methylsulfonyl)piperazin-1-yl)methyl)thieno[3,2-d]pyrimidin-4-yl)morpholine; type: functional, cell-based
A2058 [16] = assay: Antitumor activity against human A2058 cells xenografted in mouse assessed as tumor growth inhibition at 15 mg/kg, po administered every third day for 21 days; type: functional; settings: A2058, 504 h, time 21 day, read-out: TGI; how it was run: as §2
A-375 = assay: Antitumor activity against human A-375 cells harboring BRAF V600E/CDKN2A E61 mutant xenografted in mouse assessed as tumor growth inhibition at 10 mg/kg, po; type: functional; settings: A-375, read-out: TGI
How it was run: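 Mice carrying human tumor xenografts dosed orally once daily for 21 consecutive days. Tumor volume measured by calipers as (L×W×W)/2. %TGI = 100×[1 − AUC(treatment/day)/AUC(vehicle/day)], using the area under the fitted growth curve relative to vehicle.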

O=C(c1ccc(F)c(F)c1Nc1ccc(I)cc1F)N1CC(O)([C@@H]2CCCCN2)C1 [COBIMETINIB]
inhibition in vivo at 10 mg/kg (Calu-6): 44%
IC50 [1]: > 10 µM
IC50 [2]: > 10 µM
inhibition in vivo at 5 mg/kg (FaDu): 94%
IC50 [3]: > 10 µM
Activity (A2058 [4]): Active
inhibition in vivo at 15 mg/kg (DLD-1): 69%
inhibition in vivo at 10 mg/kg [5]: 37%
inhibition in vivo at 20 mg/kg (NCI-H2122): 61%
IC50 [6]: > 10 µM
IC50 [7]: > 10 µM
inhibition in vivo at 5 mg/kg (KP-4): 69.5%
IC50 [8]: > 10 µM
inhibition in vivo at 20 mg/kg (A2058 [9]): 83%
inhibition (888-mel): Active
Activity [10]: 60%
inhibition in vivo at 5 mg/kg (MIA PaCa-2): 6%
IC50 [11]: > 10 µM
Activity (A2058 [12]): Active
IC50 [13]: > 10 µM
inhibition in vivo at 10 mg/kg (EBC-1): 40%
IC50 [14]: > 10 µM
Activity (A2058 [15]): 60%
Activity (COLO-829): inactive
inhibition in vivo at 15 mg/kg (A2058 [16]): 41%
inhibition in vivo at 10 mg/kg (A-375): 122%
